The source made the active and inactive calls. Unless noted, no stated cut-off is given here; in the data, active means inhibition above about 30%; inactive means the rest.
Key:
[1] = Her2 expression decrease, cell viability multiplex – SKBR3 breast tumor cells, AlphaScreen, ATP viability, primary screen (AID 461;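 active means Her2 level under about 52% in both replicate screens, with viability over 70% of control, limit read from the data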;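 on Her2 level: lower value means less Her2 protein in the cells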;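 on viability: percent of carrier control wells set as 100% viability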); conditions: SKBR3 Her2 protein level, 18-24 h, measured here: SKBR3 viability, ATP luminescence, at 10 µM
[2] = molecular target: Receptor tyrosine-protein kinase erbB-2 (Homo sapiens) (UniProt P04626); assay: as above; conditions: 18-24 h, at 10 µM, stronger effect = lower value
Receptor tyrosine-protein kinase erbB-2 (Homo sapiens), sequence (P04626 whole entry, looked up): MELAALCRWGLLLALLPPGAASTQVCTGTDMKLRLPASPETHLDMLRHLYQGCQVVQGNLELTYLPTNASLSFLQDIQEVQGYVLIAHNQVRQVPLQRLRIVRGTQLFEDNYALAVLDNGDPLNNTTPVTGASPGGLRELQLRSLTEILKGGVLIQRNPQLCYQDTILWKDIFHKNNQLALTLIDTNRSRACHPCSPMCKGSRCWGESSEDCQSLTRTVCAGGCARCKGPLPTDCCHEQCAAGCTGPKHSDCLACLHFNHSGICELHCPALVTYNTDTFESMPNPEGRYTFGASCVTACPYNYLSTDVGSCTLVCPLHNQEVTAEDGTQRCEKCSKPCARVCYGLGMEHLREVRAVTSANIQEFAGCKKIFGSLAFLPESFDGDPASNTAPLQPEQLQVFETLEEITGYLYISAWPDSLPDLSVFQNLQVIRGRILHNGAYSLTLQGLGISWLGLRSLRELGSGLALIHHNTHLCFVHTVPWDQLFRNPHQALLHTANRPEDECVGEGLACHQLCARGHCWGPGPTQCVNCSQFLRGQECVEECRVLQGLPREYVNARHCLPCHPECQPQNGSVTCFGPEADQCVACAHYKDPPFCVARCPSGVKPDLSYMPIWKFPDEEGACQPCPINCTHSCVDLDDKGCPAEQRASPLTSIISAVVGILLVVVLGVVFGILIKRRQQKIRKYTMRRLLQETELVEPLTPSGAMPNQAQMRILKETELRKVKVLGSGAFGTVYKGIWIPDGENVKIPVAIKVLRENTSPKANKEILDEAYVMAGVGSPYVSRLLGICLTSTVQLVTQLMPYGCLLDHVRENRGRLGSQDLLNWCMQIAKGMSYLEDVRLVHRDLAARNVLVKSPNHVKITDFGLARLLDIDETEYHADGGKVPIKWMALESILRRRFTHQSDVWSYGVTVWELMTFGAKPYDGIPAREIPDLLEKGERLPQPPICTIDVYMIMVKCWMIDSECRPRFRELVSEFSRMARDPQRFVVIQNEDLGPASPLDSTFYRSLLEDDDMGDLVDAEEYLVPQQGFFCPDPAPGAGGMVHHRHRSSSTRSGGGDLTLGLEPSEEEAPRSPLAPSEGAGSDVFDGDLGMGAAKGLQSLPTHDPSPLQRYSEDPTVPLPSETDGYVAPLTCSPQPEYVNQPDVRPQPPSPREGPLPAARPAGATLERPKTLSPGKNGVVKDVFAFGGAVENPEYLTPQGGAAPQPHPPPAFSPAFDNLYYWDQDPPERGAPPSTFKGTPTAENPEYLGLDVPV

[3] = reduced viability of SK-BR-3 breast cancer cells – cell-based, 24 h, human, pilot screen (AID 572;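 active means viability at or below 10% of carrier control in both of two separate runs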;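 further: compound exposure lasted between 18 and 24 h rather than exactly 24 h; 100% = carrier-treated control wells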); conditions: SK-BR-3 viability, CellTiter-Glo luminescence, at 10 µM, stronger effect = lower value
[4] = HUVEC growth inhibition – cell-based, human, primary screen (AID 575;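 active means viability at or below 30% in both replicate assays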;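 further: 100% = median of untreated cell wells with 0.1% DMSO on each plate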); conditions: HUVEC proliferation, CellTiter-Glo luminescence, 72 h; at 10 µM; stronger effect = lower value
Outline: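 Test system – primary HUVEC, no more than 12 passages · Dosing – one dose, 10 µM final, 0.1% DMSO · Times – 72 h treatment at 37 °C · Measured by – ATP-based CellTiter-Glo luminescent read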

[5] = H69AR cell proliferation blockers – human, duplicate replicates, primary screen (AID 580;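 active means viability at or under a set limit in both replicates, limit being median viability minus 3 SD, cut at about 48% in these data, passing the limit was not always enough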;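 further: 100% = mean luminescence of untreated wells and 0% = no signal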); conditions: H69AR lung tumor cells viability, ATP luminescence, 72 h; at 10 µM; stronger effect = lower value
[6] = MRP1 drug-resistance reversers in H69AR cells – cell-based, doxorubicin co-treatment, pilot screen (AID 601;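 active means viability loss from added drug above about 55%, and viability with drug at most 40%, in both replicates, limit read from the data, passing the limit was not always enough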); conditions: CellTiter-Glo, 72 h, at 10 µM; for differential viability (reversal): stronger effect = higher value
[7] = yeast transport mutant growth inhibition pilot in 384-well plates, post-Golgi transport modulator project (AID 636; in the data active means inhibition above about 31%); conditions: absorbance 615 nm, about 18 h, stronger effect = higher value
[8] = growth suppression of yeast trafficking mutant, preliminary HTS, modulators of trafficking downstream of Golgi apparatus project, 1536-format plate, OD 615 nm (AID 637); conditions: yeast transport mutant growth, absorbance 615 nm, 18 h; stronger effect = higher value
[9] = H69AR cells + 2 uM doxorubicin, measured here: viability with 2 uM doxorubicin, stronger effect = lower value
[10] = H69AR cells, compound alone cytotoxicity

SMILES | viability [1] [%] | Her2 level [2] | viability [3] | viability [4] | viability [5] | differential viability (reversal) ([6]; H69AR cells + 2 uM doxorubicin) | viability [6, 9] [%] | viability [6, 10] [%] | inhibition [7] | inhibition [8]
C=CCn1c(CC#N)nnc1N1CCOCC1 | 90.5 | 88% (inactive) | 90.5% (inactive) | 100% (inactive) | 109% (inactive) | 19.4% (inactive) | 89.5 | 109 | -0.68% (inactive) | -2.22% (inactive)
O=C1CC(c2cccc(Cl)c2)CC(O)=C1C=NCCCO (stereo not given) | 102 | 90.5% (inactive) | 102% (inactive) | 83.7% (inactive) | 103% (inactive) | 4.62% (inactive) | 98.1 | 103 | -6.27% (inactive) | -0.33% (inactive)
Cc1c(NC(=O)C2(c3ccccc3)CCOCC2)c(=O)n(-c2ccccc2)n1C | 92.5 | 92% (inactive) | 92.5% (inactive) | 113% (inactive) | 93.6% (inactive) | -3.73% (inactive) | 97.3 | 93.6 | -3.07% (inactive) | -4.76% (inactive)
CCOC(=O)C1CCCN(Cc2nc(N)nc(Nc3ccc(C)cc3)n2)C1 (stereo not given) | 99.5 | 78% (inactive) | 99.5% (inactive) | 80% (inactive) | 87.4% (inactive) | -1.19% (inactive) | 88.6 | 87.4 | 0% (inactive) | 7.54% (inactive)
O=C1CCCCCN1CSc1nc2ccccc2s1 | 123 | 101% (inactive) | 123% (inactive) | 80.5% (inactive) | 88% (inactive) | 4.73% (inactive) | 83.3 | 88 | -5.45% (inactive) | -2.62% (inactive)
N#Cc1c(/N=C/c2cccs2)sc2c1CCCCC2 | 98.5 | 88.5% (inactive) | 98.5% (inactive) | 66.5% (inactive) | 90.3% (inactive) | 16.3% (inactive) | 73.9 | 90.3 | -5.33% (inactive) | 5.74% (inactive)
CCOC(=O)C(NC(=O)c1ccc(OC)cc1)(N1CCOCC1)C(F)(F)F (stereo not given) | 112 | 95.5% (inactive) | 112% (inactive) | 115% (inactive) | 100% (inactive) | -2.41% (inactive) | 102 | 100 | -4.81% (inactive) | 0.32% (inactive)
Cc1ccc(S(=O)(=O)n2nc(OC(=O)c3ccco3)cc2N)cc1 | 92.5 | 106% (inactive) | 92.5% (inactive) | 96.4% (inactive) | 88.8% (inactive) | 4.73% (inactive) | 84 | 88.8 | -6.32% (inactive) | -1.45% (inactive)
CCCCOC(=O)CNc1nnc(SCC(=O)OCC)[nH]c1=O | 114 | 87% (inactive) | 114% (inactive) | 74.8% (inactive) | 98.6% (inactive) | 11.7% (inactive) | 86.9 | 98.6 | -0.91% (inactive) | -3.81% (inactive)
CC(=O)Nc1ccccc1OCc1nnc(-c2cccs2)o1 | 97 | 93% (inactive) | 97% (inactive) | 82.1% (inactive) | 98.1% (inactive) | 15.9% (inactive) | 82.1 | 98.1 | -2.86% (inactive) | -3.97% (inactive)
CCOC(=O)CN1CC23C=CC(O2)C(C(=O)NC2CCCC2)C3C1=O (stereo not given) | 86.5 | 84% (inactive) | 86.5% (inactive) | 106% (inactive) | 98.2% (inactive) | 10.6% (inactive) | 87.6 | 98.2 | -0.64% (inactive) | 4.33% (inactive)
Cc1ccc(S(=O)(=O)NCCNC(=O)c2ccccc2)cc1 | 99 | 82% (inactive) | 99% (inactive) | 105% (inactive) | 99.2% (inactive) | 19.7% (inactive) | 79.5 | 99.2 | -8.92% (inactive) | -0.83% (inactive)
COc1cccc(Oc2ccc(N)cn2)c1 | 87 | 106% (inactive) | 87% (inactive) | 109% (inactive) | 88.1% (inactive) | 3.66% (inactive) | 84.4 | 88.1 | -2.37% (inactive) | -4.43% (inactive)
CCOC(=O)c1cnc(-n2nc(C)cc2C)nc1Nc1cccc(C(C)=O)c1 | 87.5 | 110% (inactive) | 87.5% (inactive) | 95.7% (inactive) | 88% (inactive) | -9.45% (inactive) | 97.5 | 88 | 1.32% (inactive) | -4.35% (inactive)
NC(=O)c1c(NC(=O)CSc2nnc(-c3ccco3)n2-c2ccccc2)sc2c1CCC2 | 76 | 68% (inactive) | 76% (inactive) | 56.5% (inactive) | 28.9% (active) | -37.9% (inactive) | 66.8 | 28.9 | -4% (inactive) | 35.7% (active)
COc1ccccc1Oc1coc2c(CN3CCN(C)CC3)c(O)ccc2c1=O | 102 | 111% (inactive) | 102% (inactive) | 96.1% (inactive) | 99.5% (inactive) | 14.9% (inactive) | 84.7 | 99.5 | -1.82% (inactive) | 1% (inactive)
O=C(CCc1nc2ccccc2s1)OCC(=O)N1CCN(C(=O)c2ccco2)CC1 | 117 | 93.5% (inactive) | 117% (inactive) | 91.1% (inactive) | 90.5% (inactive) | 3.61% (inactive) | 86.8 | 90.5 | -5.41% (inactive) | -0.48% (inactive)
COc1ccc(-n2ccnc2SCC(=O)NCc2ccc3c(c2)OCO3)cc1 | 128 | 89.5% (inactive) | 128% (inactive) | 95.3% (inactive) | 87.2% (inactive) | -5.35% (inactive) | 92.6 | 87.2 | -2.73% (inactive) | -1.9% (inactive)
COc1ccc(S(=O)(=O)n2ccnc2)c2cccnc12 | 94.5 | 110% (inactive) | 94.5% (inactive) | 90.7% (inactive) | 96.1% (inactive) | -0.965% (inactive) | 97.1 | 96.1 | -2.13% (inactive) | -4.1% (inactive)
COc1ccc(C(=O)NCCn2ccc3ccccc32)cc1 | 126 | 97% (inactive) | 126% (inactive) | 111% (inactive) | 92.5% (inactive) | 8.59% (inactive) | 84 | 92.5 | -5.6% (inactive) | 0.16% (inactive)
COCCn1c(SCC(=O)Nc2cccc(OC)c2)nnc1-c1ccccc1 | 101 | 99.5% (inactive) | 101% (inactive) | 90.1% (inactive) | 103% (inactive) | 6.8% (inactive) | 96.6 | 103 | -3.51% (inactive) | 4.43% (inactive)
COc1cccc(N2CCN(Cc3cccnc3)CC2)c1 | 81.5 | 97.5% (inactive) | 81.5% (inactive) | 93% (inactive) | 87.8% (inactive) | -7.62% (inactive) | 95.4 | 87.8 | -0.38% (inactive) | 3.33% (inactive)
O=C(Nc1cccc(C(F)(F)F)c1)c1ccco1 | 129 | 79.5% (inactive) | 129% (inactive) | 95.9% (inactive) | 103% (inactive) | 19.4% (inactive) | 84 | 103 | -5.33% (inactive) | 8.52% (inactive)
CCOC(=O)C1CCN(C(=O)COc2ccc(Cl)cc2Cl)CC1 | 109 | 98% (inactive) | 109% (inactive) | 101% (inactive) | 96.2% (inactive) | 10.2% (inactive) | 86.1 | 96.2 | -3.64% (inactive) | -6.35% (inactive)
Cc1ccc(NC(=O)CCC(=O)OCC(F)(F)C(F)F)cc1 | 98 | 106% (inactive) | 98% (inactive) | 117% (inactive) | 103% (inactive) | -1.04% (inactive) | 104 | 103 | -0.65% (inactive) | -7.67% (inactive)
Cc1cc2oc(=O)cc(CN3CCN(Cc4ccc5c(c4)OCO5)CC3)c2cc1C | 96.5 | 91.5% (inactive) | 96.5% (inactive) | 84.3% (inactive) | 80.6% (inactive) | 0.615% (inactive) | 80 | 80.6 | -5.73% (inactive) | -1.29% (inactive)
CCOC(=O)C1=C(CN2CCOCC2)NC(=O)NC1c1cc(C)ccc1C (stereo not given) | 92 | 89% (inactive) | 92% (inactive) | 101% (inactive) | 78.9% (inactive) | 16.7% (inactive) | 62.2 | 78.9 | -6.76% (inactive) | 4.33% (inactive)
O=C1CCc2cc(S(=O)(=O)N3CCC(C(=O)NCc4ccccn4)CC3)ccc2N1 | 81 | 89% (inactive) | 81% (inactive) | 98% (inactive) | 96.7% (inactive) | 1.42% (inactive) | 95.3 | 96.7 | -0.4% (inactive) | 14.4% (inactive)

From PubChem BioAssay
